Measured values published in ChEMBL document CHEMBL2010803, “Novel NSAID 1-acyl-4-cycloalkyl/arylsemicarbazides and 1-acyl-5-benzyloxy/hydroxy carbamoylcarbazides as potential anticancer agents and antioxidants” (Eur J Med Chem, 2012).
Calls of active or inactive are those of the source. No cut-off for these calls is given here.

Assays:
CCRF-CEM = test: Cytostatic activity against human CEM cells after 3 days by coulter counter analysis; type: functional, cell-based; conditions: 72 h
Procedure, shortened: (§1)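 300,000–500,000 cells/ml mixed 1:1 with compound dilutions and incubated at 37 °C for 2 days (L1210) or 3 days (CEM, HeLa). Cell number counted with a Coulter counter; HeLa trypsinized before counting.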

[1] = Antioxidant activity assessed as inhibition of AAPH-induced linoleic acid lipid peroxidation by measuring conjugated diene hydroperoxide level; type: functional; design: concentration or dose not given beside the values; conditions: dose or concentration not given here
Procedure, shortened: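 Linoleic acid sodium salt (10 μL of 16 mM) in 0.05 M phosphate buffer pH 7.4 at 37 °C. Oxidation started under air with 50 μL of 40 mM AAPH. Conjugated diene hydroperoxide formation followed as absorbance rise at 234 nm; control contains the same DMSO level. At least triplicate.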

HeLa = test: Cytostatic activity against human HeLa cells after 3 days by coulter counter analysis; type: functional, cell-based; conditions: 72 h; procedure, shortened: as §1
[2] = system: Radical scavenging activity; test: Antioxidant activity assessed as DPPH free radical scavenging activity at 100 uM after 20 mins by spectrophotometric analysis; type: functional
Procedure, shortened: (§2)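 0.05 mM DPPH in absolute ethanol mixed with an equal volume of compound in DMSO (final 100 μM). Shaken and left 20 or 60 min, then absorbance read at 517 nm and percent activity calculated. Three replicates, averaged.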

Human respirovirus 3 = test: Antiviral activity against Parainfluenza virus 3 infected in african green monkey Vero cells assessed as inhibition of virus-induced cytopathic effect at 0.32 to 100 uM; type: functional, organism-based
Procedure, shortened: (§3)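 Confluent cell cultures were infected with 100 CCID50 of virus in the presence of test compound at 100, 40, 8, 1.6 and 0.32 μM. Cytopathic effect was scored once it was complete in untreated infected controls.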

Vaccinia virus = test: Antiviral activity against Vaccinia virus infected in human lung fibroblast assessed as inhibition of virus-induced cytopathic effect at 0.32 to 100 uM; type: functional, organism-based; conditions: Orthopoxvirus vaccinia
[3] = system: Human immunodeficiency virus 2; test: Antiviral activity against HIV2 ROD infected in human CEM cells assessed as inhibition of virus-induced CEM giant cell formation at 0.32 to 100 uM after 4 days; type: functional, organism-based; conditions: ISOLATE ROD, CCRF-CEM
Procedure, shortened: (§4)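 CEM cells (~3 × 10^5 cells/cm³) exposed to 100 CCID50/ml of virus and seeded into wells holding compound dilutions. Incubated 4 days at 37 °C, then giant cell formation examined microscopically.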

Influenza A virus [4] = test: Antiviral activity against Influenza A virus H1N1 infected in MDCK cells assessed as inhibition of virus-induced cytopathic effect at 0.32 to 100 uM; type: functional, organism-based
Procedure, shortened: (§5)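 Confluent MDCK monolayers were infected in the presence of the compound at 100, 40, 8, 1.6 and 0.32 μM. Viral cytopathicity was scored once it was complete in untreated infected control cultures.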

Human alphaherpesvirus 1 = test: Antiviral activity against HSV1 KOS infected in human lung fibroblast assessed as inhibition of virus-induced cytopathic effect at 0.32 to 100 uM; type: functional, organism-based; procedure, shortened: as §3
Sindbis virus = test: Antiviral activity against Sindbis virus infected in african green monkey Vero cells assessed as inhibition of virus-induced cytopathic effect at 0.32 to 100 uM; type: functional, organism-based; procedure, shortened: as §3
[5] = system: Vesicular stomatitis virus; test: Antiviral activity against Vesicular stomatitis virus infected in human cervix carcinoma cells assessed as inhibition of virus-induced cytopathic effect at 0.32 to 100 uM; type: functional, organism-based
Procedure, shortened: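 Confluent human cervix carcinoma (HeLa) cultures received 100 CCID50 of VSV together with the compound at 100, 40, 8, 1.6 or 0.32 μM. Cytopathicity was read at the point of full CPE in infected, untreated control wells.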

[6] = system: Mammalian orthoreovirus 1; test: Antiviral activity against Reovirus-1 infected in african green monkey Vero cells assessed as inhibition of virus-induced cytopathic effect at 0.32 to 100 uM; type: functional, organism-based; procedure, shortened: as §3
[7] = system: Respiratory syncytial virus; test: Antiviral activity against RSV infected in human cervix carcinoma cells assessed as inhibition of virus-induced cytopathic effect at 0.32 to 100 uM; type: functional, organism-based; procedure, shortened: as §3
MCF7 = test: Cytostatic activity against human MCF7 cells after 72 hrs by MTT assay; type: functional, cell-based; conditions: MCF7, 72 h
Procedure, shortened: (§6)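 Monolayers in DMEM with 10% FBS, 2 mM L-glutamine and penicillin/streptomycin, 37 °C, 5% CO2. Seeded at 1–3 × 10^4 cells/ml, then compound added in tenfold dilutions (10⁻⁸–10⁻⁴ M) for 72 h. MTT read at 570 nm; percent growth taken against time-zero and untreated controls. IC50 by linear regression; quadruplicate, at least two experiments.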

NCI-H460 = test: Cytostatic activity against human NCI-H460 cells after 72 hrs by MTT assay; type: functional, cell-based; conditions: NCI-H460, 72 h; procedure, shortened: as §6
Felid alphaherpesvirus 1 = test: Antiviral activity against Feline herpesvirus infected in feline CRFK cells assessed as inhibition of virus-induced cytopathic effect at 0.32 to 100 uM; type: functional, organism-based; procedure, shortened: as §3
[8] = system: Radical scavenging activity; test: Antioxidant activity assessed as DPPH free radical scavenging activity at 100 uM after 60 mins by spectrophotometric analysis; type: functional; procedure, shortened: as §2
Human alphaherpesvirus 2 = test: Antiviral activity against HSV2 G infected in human lung fibroblast assessed as inhibition of virus-induced cytopathic effect at 0.32 to 100 uM; type: functional, organism-based; conditions: strain G; procedure, shortened: as §3
HCT-116 = test: Cytostatic activity against human HCT116 cells after 72 hrs by MTT assay; type: functional, cell-based; conditions: HCT-116, 72 h; procedure, shortened: as §6
L1210 = test: Cytostatic activity against mouse L1210 cells after 2 days by coulter counter analysis; type: functional, cell-based; conditions: L1210, 48 h; procedure, shortened: as §1
Influenza A virus [9] = test: Antiviral activity against Influenza A virus H3N2 infected in MDCK cells assessed as inhibition of virus-induced cytopathic effect at 0.32 to 100 uM; type: functional, organism-based; procedure, shortened: as §5
Coxsackievirus B4 [10] = test: Antiviral activity against Coxsackievirus B4 infected in african green monkey Vero cells assessed as inhibition of virus-induced cytopathic effect at 0.32 to 100 uM; type: functional, organism-based; procedure, shortened: as §3
[11] = system: Human immunodeficiency virus 1; test: Antiviral activity against HIV1 3B infected in human CEM cells assessed as inhibition of virus-induced CEM giant cell formation at 0.32 to 100 uM after 4 days; type: functional, organism-based; conditions: CCRF-CEM; procedure, shortened: as §4
Punta Toro virus = test: Antiviral activity against Punta Toro virus infected in african green monkey Vero cells assessed as inhibition of virus-induced cytopathic effect at 0.32 to 100 uM; type: functional, organism-based; procedure, shortened: as §3
Feline coronavirus = test: Antiviral activity against Feline coronavirus infected in feline CRFK cells assessed as inhibition of virus-induced cytopathic effect at 0.32 to 100 uM; type: functional, organism-based; procedure, shortened: as §3
Influenza B virus = test: Antiviral activity against Influenza B virus infected in MDCK cells assessed as inhibition of virus-induced cytopathic effect at 0.32 to 100 uM; type: functional, organism-based; procedure, shortened: as §5
[12] = system: Vesicular stomatitis virus; test: Antiviral activity against VSV infected in human lung fibroblast assessed as inhibition of virus-induced cytopathic effect at 0.32 to 100 uM; type: functional, organism-based
Glycine max = test: Inhibition of soybean LOX assessed as conversion of sodium linoleate to 13- hydroperoxylinoleic acid at 100 uM
Coxsackievirus B4 [13] = test: Antiviral activity against Coxsackievirus B4 infected in human cervix carcinoma cells assessed as inhibition of virus-induced cytopathic effect at 0.32 to 100 uM; type: functional, organism-based; procedure, shortened: as §3

Compound | IC50 (CCRF-CEM) [µM] | inhibition [1] [%] | IC50 (HeLa) [µM] | Activity [2] | inhibition (Human respirovirus 3) | inhibition (Vaccinia virus) | inhibition [3] | inhibition (Influenza A virus [4]) | inhibition (Human alphaherpesvirus 1) | inhibition (Sindbis virus) | inhibition [5] | inhibition [6] | inhibition [7] | IC50 (MCF7) [µM] | IC50 (NCI-H460) [µM] | inhibition (Felid alphaherpesvirus 1) | Activity [8] | inhibition (Human alphaherpesvirus 2) | IC50 (HCT-116) [µM] | IC50 (L1210) [µM] | other results
CC(C(=O)NNC(=O)NOCc1ccccc1)c1cccc(Oc2ccccc2)c1 (configuration not stated) | 91 | 8 | 76 | inactive | inactive | inactive | inactive | inactive | inactive | inactive | inactive | inactive | inactive | 81 | > 100 | inactive | inactive | inactive | 76 | 84 | inhibition (Influenza A virus [9]): inactive; inhibition (Coxsackievirus B4 [10]): inactive; inhibition [11]: inactive; inhibition (Punta Toro virus): inactive; inhibition (Feline coronavirus): inactive; inhibition (Influenza B virus): inactive; inhibition [12]: inactive; inhibition (Glycine max): 6%; inhibition (Coxsackievirus B4 [13]): inactive
CC(C)Cc1ccc(C(C)C(=O)NNC(=O)NCCc2ccccc2)cc1 (configuration not stated) | 148 | 33 | ≥ 250 | inactive | inactive | inactive | inactive | inactive | inactive | inactive | inactive | inactive | inactive | 23 | 51 | inactive | inactive | inactive | 26 | 180 | inhibition (Influenza A virus [9]): inactive; inhibition (Coxsackievirus B4 [10]): inactive; inhibition [11]: inactive; inhibition (Punta Toro virus): inactive; inhibition (Feline coronavirus): inactive; inhibition (Influenza B virus): inactive; inhibition [12]: inactive; inhibition (Glycine max): inactive; inhibition (Coxsackievirus B4 [13]): inactive
CC(C)Cc1ccc(C(C)C(=O)NNC(=O)NC2CCCC2)cc1 (configuration not stated) | 74 | 26 | 80 | 4% | inactive | inactive | inactive | inactive | inactive | inactive | inactive | inactive | inactive | 18 | 32 | inactive | 7% | inactive | 32 | 103 | inhibition (Influenza A virus [9]): inactive; inhibition (Coxsackievirus B4 [10]): inactive; inhibition [11]: inactive; inhibition (Punta Toro virus): inactive; inhibition (Feline coronavirus): inactive; inhibition (Influenza B virus): inactive; inhibition [12]: inactive; inhibition (Glycine max): inactive; inhibition (Coxsackievirus B4 [13]): inactive
